In ChEMBL document CHEMBL3621107, “Ring fusion strategy for synthesis and lead optimization of sulfur-substituted anthra[1,2-c][1,2,5]thiadiazole-6,11-dione derivatives as promising scaffold of antitumor agents” (Eur J Med Chem, 2015):
pIC50: −log10 of the molar value.

How the values were obtained:
PC-3 = test: Cytotoxicity against human PC3 cells after 48 hrs by SRB assay; type: functional, cell-based; settings: PC-3, 48 h
Method in brief: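 Second-stage NCI-60 panel run by the NCI Developmental Therapeutics Program, covering nine tumour subpanels. Five concentrations were tested: 0.01, 0.1, 1, 10 and 100 μM. Percentage growth at each level was plotted against log10 drug concentration. GI50, TGI and LC50 were read from these dose-response curves. Subpanel MID values were divided into the full-panel MID to give selectivity ratios.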

DU-145 = test: Cytotoxicity against human DU145 cells after 72 hrs by MTT assay; type: functional, cell-based; settings: DU-145, 72 h
Method in brief: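 DU-145 cells grown in RPMI-1640 with 5% heat-inactivated fetal calf serum at 37 °C, 5% CO2. About 2×10^3 cells per well were seeded and incubated for 24 h. Compounds were dissolved in DMSO freshly and diluted into medium (vehicle 0.1% DMSO), then cells were exposed for 72 h. MTT was added for 3 h at 37 °C and absorbance read at 570 nm.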

[1] = Cytotoxicity against human WPMY-1cells assessed as survival rate after 72 hrs by MTT assay; type: cell-based; settings: wpmy-1, 72 h
Method in brief: (§1)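 About 2×10^3 cells/well preincubated 24 h at 37 °C, 5% CO2. Compound freshly dissolved in DMSO, diluted into complete medium and added at various concentrations (vehicle 0.1% DMSO) for 72 h. MTT added for 3 h at 37 °C, absorbance read at 570 nm, survival rate derived.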

[2] = Cytotoxicity against human SV-HUC1 cells assessed as survival rate after 72 hrs by MTT assay; type: cell-based; settings: sv-huc1, 72 h
Method in brief: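 SV-HUC-1 cells grown in Ham's F-12K with 5% heat-inactivated fetal calf serum, 37 °C, 5% CO2. About 2×10^3 cells/well plated for 24 h, then a range of compound concentrations (DMSO stock diluted into medium; vehicle 0.1% DMSO) for 72 h. MTT added for 3 h at 37 °C; absorbance 570 nm.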

[3] = Cytotoxicity against human RWPE1 cells assessed as survival rate after 72 hrs by MTT assay; type: cell-based, RWPE-1; settings: rwpe-1, 72 h; method in brief: as §1

Q: With `O=C1c2ccccc2C(=O)c2c1cc(Sc1ccc(F)cc1)c1nsnc21` as the molecule, how does the pIC50 (PC-3) read?
A: 5.17

Q: And the pIC50 (DU-145)?
A: 4.95

Q: With `Cc1ccc(Sc2cc3c(c4nsnc24)C(=O)c2ccccc2C3=O)cc1` as the molecule, how does the pIC50 (PC-3) read?
A: < 4.82

Q: And the pIC50 (DU-145)?
A: < 4.82

Q: With `Cc1ccc(Sc2cc3c(c4nsnc24)C(=O)c2ccccc2C3=O)cc1C` as the molecule, how does the pIC50 (PC-3) read?
A: < 4.82

Q: And the pIC50 (DU-145)?
A: 4.85

Q: With `CC(C)(C)c1ccc(CSc2cc3c(c4nsnc24)C(=O)c2ccccc2C3=O)cc1` as the molecule, how does the pIC50 (PC-3) read?
A: 5.02

Q: What about the pIC50 (DU-145) of the same molecule?
A: 5.44

Q: With `COc1ccccc1Sc1cc2c(c3nsnc13)C(=O)c1ccccc1C2=O` as the molecule, how does the pIC50 (PC-3) read?
A: < 4.82

Q: What about the pIC50 (DU-145) of the same molecule?
A: 4.89

Q: Which results are given for `O=C1c2ccccc2C(=O)c2c1cc(Sc1ccc(Br)cc1)c1nsnc21`?
A: pIC50 (PC-3): < 4.82; pIC50 (DU-145): 4.88

Q: With `CC(C)c1ccccc1Sc1cc2c(c3nsnc13)C(=O)c1ccccc1C2=O` as the molecule, how does the pIC50 (PC-3) read?
A: < 4.82

Q: What about the pIC50 (DU-145) of the same molecule?
A: 4.84

Q: With `O=C1c2ccccc2C(=O)c2c1cc(Sc1cccc(Br)c1)c1nsnc21` as the molecule, how does the pIC50 (PC-3) read?
A: 4.91

Q: What about the pIC50 (DU-145) of the same molecule?
A: 4.97

Q: With `O=C1c2ccccc2C(=O)c2c1cc(Sc1ccccc1F)c1nsnc21` as the molecule, how does the pIC50 (PC-3) read?
A: < 4.82

Q: And the pIC50 (DU-145)?
A: 5.12

Q: Which results are given for `CCc1ccc(Sc2cc3c(c4nsnc24)C(=O)c2ccccc2C3=O)cc1`?
A: pIC50 (PC-3): 5.12; pIC50 (DU-145): 5.60

Q: With `CC(C)(C)c1ccc(Sc2cc3c(c4nsnc24)C(=O)c2ccccc2C3=O)cc1` as the molecule, how does the pIC50 (PC-3) read?
A: < 4.82

Q: And the pIC50 (DU-145)?
A: 5.08

Q: With `O=C1c2ccccc2C(=O)c2c1cc(SCc1ccccc1Cl)c1nsnc21` as the molecule, how does the pIC50 (PC-3) read?
A: 5.26

Q: And the pIC50 (DU-145)?
A: 5.20

Q: With `CC(C)c1ccc(Sc2cc3c(c4nsnc24)C(=O)c2ccccc2C3=O)cc1` as the molecule, how does the pIC50 (PC-3) read?
A: < 4.82

Q: What about the pIC50 (DU-145) of the same molecule?
A: 4.86

Q: With `O=C1c2ccccc2C(=O)c2c1cc(Sc1ccccc1Cl)c1nsnc21` as the molecule, how does the pIC50 (PC-3) read?
A: < 4.82

Q: And the pIC50 (DU-145)?
A: < 4.82

Q: What does the source list for `O=C1c2ccccc2C(=O)c2c1cc(Sc1cc(Cl)c(Cl)cc1Cl)c1nsnc21`?
A: pIC50 (PC-3): < 4.82; pIC50 (DU-145): < 4.82

Q: With `O=C1c2ccccc2C(=O)c2c1cc(SCCc1ccccc1)c1nsnc21` as the molecule, how does the pIC50 (PC-3) read?
A: < 4.82

Q: And the pIC50 (DU-145)?
A: 5.02

Q: With `CCc1ccccc1Sc1cc2c(c3nsnc13)C(=O)c1ccccc1C2=O` as the molecule, how does the pIC50 (PC-3) read?
A: < 4.82

Q: And the pIC50 (DU-145)?
A: < 4.82

Q: With `Cc1cccc(Sc2cc3c(c4nsnc24)C(=O)c2ccccc2C3=O)c1` as the molecule, how does the pIC50 (PC-3) read?
A: < 4.82

Q: What about the pIC50 (DU-145) of the same molecule?
A: < 4.82

Q: What does the source list for `COc1cccc2c1C(=O)c1c(O)c3c(c(O)c1C2=O)C[C@@](O)(C(=O)CO)C[C@@H]3O[C@H]1C[C@H](N)[C@H](O)[C@H](C)O1` [DOXORUBICIN]?
A: Activity [1]: Toxic; Activity [2]: Toxic; Activity [3]: Toxic

Q: What does the source list for `O=C1c2ccccc2C(=O)c2c1cc(Sc1cccc(F)c1)c1nsnc21`?
A: pIC50 (PC-3): 5.05; pIC50 (DU-145): 4.90

Q: What does the source list for `Cc1ccc(C)c(Sc2cc3c(c4nsnc24)C(=O)c2ccccc2C3=O)c1`?
A: pIC50 (PC-3): 5.13; pIC50 (DU-145): 4.92

Q: With `CCCSc1cc2c(c3nsnc13)C(=O)c1ccccc1C2=O` as the molecule, how does the pIC50 (PC-3) read?
A: 5.27

Q: What about the pIC50 (DU-145) of the same molecule?
A: 5.59
